Reference: ChEMBL document CHEMBL3576824, “Phenolic diterpenoid derivatives as anti-influenza a virus agents” (ACS Med Chem Lett, 2015)
Calls of active or inactive are those of the source.

Tests used:
[1] = Cytotoxicity against MDCK cells assessed as reduction of cell viability; format: cell-based, Canis lupus familiaris; settings: dog
How it was run: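 Uninfected MDCK cells. CC50 is the concentration (μM) that reduced cell viability by 50%.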

Influenza A virus [2] = assay: Antiviral activity against oseltamivir-sensitive Influenza A virus (A/Hong Kong/8/68(H3N2)) infected in MDCK cells assessed as protection against virus-induced cytocidal effect at 20 uM after 48 hrs by CellTiter-Glo assay relative to control; format: functional
How it was run: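 Same cytocidal protection assay in MDCK cells with H3N2 virus, tested at concentrations up to 20 μM. The read-out is the percent inhibition of viral cytocidal effect, with 50% used as the threshold.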

Influenza A virus [3] = assay: Antiviral activity against oseltamivir-sensitive Influenza A virus (A/Hong Kong/8/68(H3N2)) assessed as inhibition of viral infectivity in MDCK cells at 10 uM after 6 hrs by FITC conjugated anti-NP antibodies/DAPI staining-based confocal microscopic analysis; format: functional, organism-based
How it was run: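 MDCK cells were infected at MOI = 1 in the presence of 10 μM compound for 6 h. Infected cells were stained with FITC-conjugated anti-NP antibody, with DAPI as nuclear stain, and imaged by confocal microscopy. Infected cells without compound served as control.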

[4] = Metabolic stability in human plasma assessed as compound remaining at 1 uM after 10 mins by reverse phase HPLC analysis; format: ADME, cell-free; settings: read-out: Stability
How it was run: (§1)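 Compound incubated in 80% human plasma at 37 °C for varying times. Initial and remaining parent compound were quantified by reverse-phase HPLC. Benfluorex served as control. Data are averages of duplicate experiments.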

[5] = Metabolic stability in human plasma assessed as compound remaining at 1 uM after 2 hrs by reverse phase HPLC analysis; format: ADME, cell-free; settings: read-out: Stability; how it was run: as §1

SMILES	CC50 [1] [µM]	Activity (Influenza A virus [2]) [%]	inhibition (Influenza A virus [3])	remaining at 10 min, 1 µM [4] [%]	remaining at 2 h, 1 µM [5] [%]
COC(=O)[C@@]1(C)CCC[C@]2(C)c3cc(OC(=O)CCCCCBr)ccc3CC[C@@H]12	> 40	<50			
C=CC(=O)Oc1ccc2c(c1)[C@@]1(C)CCC[C@](C)(C(=O)NC)[C@@H]1CC2	> 40	<50			
COC(=O)[C@@]1(C)CCC[C@]2(C)c3cc(OC(=O)CCBr)ccc3CC[C@@H]12	> 40	<50	Active		
CNC(=O)[C@@]1(C)CCC[C@]2(C)c3cc(O)ccc3CC[C@@H]12	> 40	<50			
CC(C)c1c(O)ccc2c1CC[C@H]1C(C)(C)CCC[C@]21C [TOTAROL]	21	<50			
C[C@]1(C(=O)OCc2ccccc2)CCC[C@]2(C)c3cc(OC(=O)CCC(=O)O)ccc3CC[C@@H]12	> 40	<50			
COC(=O)[C@@]1(C)CCC[C@]2(C)c3cc(OC(C)=O)ccc3CC[C@@H]12	> 40	<50		30	
COC(=O)[C@@]1(C)CCC[C@]2(C)c3cc(OC(=O)C4CC4)ccc3CC[C@@H]12	> 40	<50			
COC(=O)[C@@]1(C)CCC[C@]2(C)c3cc(OC(=O)C(C)C)ccc3CC[C@@H]12	> 40	<50			
C[C@]1(C(=O)OCc2ccccc2)CCC[C@]2(C)c3cc(O)ccc3CC[C@@H]12	> 40	<50			
COC(=O)[C@@]1(C)CCC[C@]2(C)c3cc(OC(=O)CCCCBr)ccc3CC[C@@H]12	> 40	<50			
COC(=O)[C@@]1(C)CCC[C@]2(C)c3cc(OC(=O)CCCC(=O)O)ccc3CC[C@@H]12	> 40	<50			
COC(=O)[C@@]1(C)CCC[C@]2(C)c3cc(OC)ccc3C(=O)C[C@@H]12	> 40	<50			
COC(=O)[C@@]1(C)CCC[C@]2(C)c3cc(OC(=O)CCC(=O)O)ccc3CC[C@@H]12	> 40	<50			
C[C@]1(C(=O)O)CCC[C@]2(C)c3cc(O)ccc3CC[C@@H]12 [PODOCARIC ACID]	91.2	<50			
C[C@]1(C(=O)O)CCC[C@]2(C)c3cc(OC(=O)CCC(=O)O)ccc3CC[C@@H]12	> 40	<50			
COC(=O)[C@@]1(C)CCC[C@]2(C)c3cc(OC(=O)C(C)F)ccc3CC[C@@H]12 (stereo partly specified)	> 40	<50			
COC(=O)[C@@]1(C)CCC[C@]2(C)c3cc(OCCC(=O)O)ccc3CC[C@@H]12	> 40	<50			
COC(=O)[C@@]1(C)CCC[C@]2(C)c3cc(OC)ccc3CC[C@@H]12	> 40	<50			
COC(=O)[C@@]1(C)CCC[C@]2(C)c3cc(O)ccc3CC[C@@H]12	> 40	<50			86
C[C@]1(C(=O)OCc2ccccc2)CCC[C@]2(C)c3cc(OCCC(=O)O)ccc3CC[C@@H]12	> 40	<50			
C=CC(=O)Oc1ccc2c(c1)[C@@]1(C)CCC[C@](C)(C(=O)OCc3ccccc3)[C@@H]1CC2	> 40	<50			
C=CC(=O)Oc1ccc2c(c1)[C@@]1(C)CCC[C@](C)(C(=O)OC)[C@@H]1CC2	> 40	<50			
COC(=O)[C@@]1(C)CCC[C@]2(C)c3cc(OC(=O)CCCBr)ccc3CC[C@@H]12	> 40	<50			
